# Measured values pooled from the literature.
# KIT autoinhibited: Mast/stem cell growth factor receptor Kit, autoinhibited (KIT, Homo sapiens, UniProt P10721)
# KIT D816V: Mast/stem cell growth factor receptor Kit (KIT, Homo sapiens, UniProt P10721, D816V)
# KIT: Mast/stem cell growth factor receptor Kit (KIT, Homo sapiens, UniProt P10721)
# KIT A829P: Mast/stem cell growth factor receptor Kit (KIT, Homo sapiens, UniProt P10721, A829P)
# KIT T670I/V559D: Mast/stem cell growth factor receptor Kit (KIT, Homo sapiens, UniProt P10721, T670I/V559D)
# KIT D816H: Mast/stem cell growth factor receptor Kit (KIT, Homo sapiens, UniProt P10721, D816H)
SMILES,target,effect on,technique,concentration,remaining binding [%]
N[C@H]1CCN(c2nccc(-c3cnn4ncccc34)n2)C1,KIT autoinhibited,binding,,1 µM,0
N#Cc1ccccc1CSc1nnc2c(n1)[nH]c1ccccc12,KIT D816V,binding,competition with immobilised ligand,10 µM,75
COc1ccc2c(c1)O[C@H](c1ccc(OC)c(OC)c1)C[C@@H]2NC(=O)C1(c2ccc3c(c2)OC(F)(F)O3)CC1,KIT,cell-free assay,competition with immobilised ligand,1 µM,100
O=C(c1ccc(Nc2ncc(Cl)c(-c3ccc(Cl)s3)n2)cc1)N1CCC(N2CCCC2)CC1,KIT autoinhibited,binding,competition with immobilised ligand,1 µM,7.2
CN(C)c1nccc(-c2cnn3ncccc23)n1,KIT A829P,binding,,1 µM,81
O=C(NCCCN1CCOCC1)c1ccc(Nc2ncc(Cl)c(-c3ccc(Cl)s3)n2)cc1,KIT T670I/V559D,binding,competition with immobilised ligand,1 µM,2.3
CNC(=O)Nc1ccc2c(c1)[C@@]1(CC2)OC(=O)N(CC(=O)N(Cc2ccc(F)cc2)[C@@H](C)C(F)(F)F)C1=O,"Mast/stem cell growth factor receptor Kit (KIT, Homo sapiens, UniProt P10721, V559D)",cell-free assay,competition with immobilised ligand,1 µM,100
CN(c1nccc(-c2cnn3ncccc23)n1)C1CC1,KIT autoinhibited,binding,,1 µM,100
O=C(Nc1c[nH]nc1C(=O)NC1CCNCC1)c1cc(F)cc(F)c1,KIT A829P,binding,competition with immobilised ligand,1 µM,92
CNC(=O)[C@@H]1CC[C@@H](n2c(-c3ccc4cnccc4c3)nc3ccc(C(=O)NCc4cccc(C(N)=O)c4)cc32)C1,KIT D816V,binding,competition with immobilised ligand,1 µM,99
c1cncc(-c2cccc(Nc3nccc(NC4CCCCC4)n3)c2)c1,KIT,binding,competition with immobilised ligand,10 µM,3.8
O=C(c1ccc(Nc2nccc(-c3cc4ccccc4s3)n2)cc1)N1CCC(N2CCCC2)CC1,KIT D816H,binding,competition with immobilised ligand,1 µM,18
CC(C)(O)c1cncc(-c2nc3ccc(F)cc3n2C2CC2)c1,KIT A829P,cell-free assay,competition with immobilised ligand,1 µM,100
CN1CCN(c2ccc(Nc3nccc(-c4ccccc4)n3)cc2C(F)(F)F)CC1,KIT A829P,binding,,10 µM,20
C=CC(=O)N1CCC(C(=O)NCC(=O)N2CCN(c3nc(-c4cnc(N)nc4C(F)F)nc(N4CCOCC4)n3)CC2)CC1,KIT T670I/V559D,binding,competition with immobilised ligand,1 µM,82
Nc1ncc2c(n1)-c1c([nH]c3ccc(C#CC4CC4)cc13)CCCC2,KIT A829P,binding,competition with immobilised ligand,1 µM,72
CN(C)c1nccc(-c2cnc3ncccn23)n1,KIT D816H,binding,,1 µM,52
O=C(O)[C@H]1[C@H](Cn2nnc3ccccc3c2=O)CC[C@@H]1C(=O)c1ccc(OCCC2CCOCC2)cc1,KIT D816H,cell-free assay,competition with immobilised ligand,1 µM,80
CN(C)c1ncc(F)c(-c2cnn3ncccc23)n1,KIT T670I/V559D,binding,,1 µM,100
CN1CCN(c2cnc3c(C4CCN(C(=O)c5ccc(OC(F)(F)F)cc5N)CC4)ncnc3c2)CC1,KIT autoinhibited,cell-free assay,competition with immobilised ligand,1 µM,85
C[C@@H]1CCN(c2nccc(-c3cnn4ncccc34)n2)C1,KIT A829P,binding,,1 µM,85
CCS(=O)(=O)c1cc2cc(C[C@](O)(CC(C)(C)c3ccc(F)cc3C(N)=O)C(F)(F)F)[nH]c2cn1,KIT D816H,cell-free assay,competition with immobilised ligand,1 µM,98
F[C@@H]1CCN(c2nccc(-c3cnn4ncccc34)n2)C1,KIT autoinhibited,binding,,1 µM,100
CS(=O)(=O)N1CCCC(NC(=O)[C@H](CCC2CCCCC2)NC(=O)c2ccc(CNc3ncnc4c3nnn4-c3ccccc3)cc2)C1 (stereo partly drawn),"Mast/stem cell growth factor receptor Kit (KIT, Homo sapiens, UniProt P10721, L576P)",cell-free assay,competition with immobilised ligand,0.1 µM,78
